System: MS2 coat protein
Assay: apparent Kd, MS2 coat protein; higher = weaker binding; RNA-MaP array; FMN 200 µM where present
Procedure, shortened: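 The apparent Kd comes from binding curves fitted cluster by cluster, filtered, and summarised as a median. Those curves followed SNAP-549-labelled MS2 coat protein from 0.7 or 1.5 nM, doubling to 3 µM, on Illumina sequencing-chip clusters where stalled E. coli RNA polymerase had transcribed the designs, without and then with constant ligand. The buffer was 100 mM Tris-HCl pH 7.5, 80 mM KCl, 4 mM MgCl2, BSA, DTT, yeast tRNA and Tween-20, and green signal was normalised to red-channel RNA signal and control-cluster median Fmax.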

[1] = designed as: OFF switch for flavin mononucleotide, no ligand
[2] = ligand present: flavin mononucleotide, designed as: OFF switch for flavin mononucleotide
[3] = ligand present: flavin mononucleotide, designed as: ON switch for flavin mononucleotide
[4] = designed as: ON switch for flavin mononucleotide, no ligand

| Sequence | apparent Kd [1] | apparent Kd [2] | apparent Kd [3] | apparent Kd [4] |
| --- | --- | --- | --- | --- |
| UGAUACUGAGAGAAGGUUCAAACUACAUAUUGCAUACAUGAGGAUCACCCAUGUUGGUGAAUAAGAAAGGAUAUUUUACUAUAU | 0.047 µM | 0.0328 µM | – | – |
| UGAUCGAAAGAUCAUAGAUUCUGCUAGGAUAUGCAGAAGUUUCAAUUUACAUGAGGAUCACCCAUGUAGAAGGAGUAGAGUCUA | 0.00548 µM | 0.00598 µM | – | – |
| UUCGAGCCAAGGCUCGCGAGUACACAGGAUAUGGAAAGUCACAUGAGGAUCACCCAUGUCCAAAACCAGAAGGGUGAGACUAAG | – | – | 0.0704 µM | – |
| GUGAGGUAAGGAUAUAGUAGUGAAGGUAAGAUAUGAGAAUGCUAGAAGGUACAUGAGGAUCACCCAUGUUCGGG | 0.117 µM | 0.116 µM | – | – |
| ACUUUAGUAUCACAUGUAUUACAUGAGGAUCACCCAUGUUACUAGGAUAUGUAUUAGAAUUUACAACAGAAGGAGUAAGAAUGU | 0.00817 µM | 0.00983 µM | – | – |
| GUCAGCUCGUGAGGAUAUACAACACUGCUUCGGCAGUGUAUUAAGAUCACAUGAGGAUCACCCAUGUAGAAGGCACGAGCUGAU | 0.0421 µM | 0.832 µM | – | – |
| AGUAGAUCAGGAUAUACAUAAAUGAUAAUUAUGUACCUAAUACAUGAGGAUCACCCAUGUAGAAGGGAUCUACA | 0.0149 µM | 0.0179 µM | – | – |
| CGAUAUGAUGCAGGAUAUCUAUCUUGAAUGAGGAGAGAAGGGCAAAGGGAGACAUAAGCCUUAUUACAUGAGGAUCACCCAUGU | 0.0133 µM | 0.0113 µM | – | – |
| UCUUAUUGCAAGGAUAUGCUUUUUAUUUCUUUUGCAGAAGGUGCAACAUGAGGAUCACCCAUGUUUCCGGGUAU | 0.0241 µM | 0.0595 µM | – | – |
| GAGAAGUCAGGAUAUGCAUGGCGGGACUUGCGUCGUGGCGUGCAGAAGGGACAUGAGGAUCACCCAUGUAAAGG | 0.143 µM | 0.265 µM | – | – |
| UUCACGUUAGUAGGAUAUCCGACAUGAGGAUCACCCAUGUCAACAUGGCUCUAGGGAAGUUGUUAGGAGAAGGGCUUUUAAAUA | – | – | 0.0103 µM | 0.0119 µM |
| GUGACGAAUGUAGGAUAUGCUGAGGAUAACUCAGCAGAAGGACAUGAGGAUCACCCAUGUAAUCCUAAUAAUAAAUAACGUCAC | 0.0127 µM | 0.0183 µM | – | – |
| GUUUUACAUGAGGAUCACCCAUGUGAGGAUAUAUUGUUAAUAGUGAUAAUUAUUGGUGGUAGAAGGCGCGUGAU | 0.0468 µM | 0.0397 µM | – | – |
| CCGAAACCUCAGAAGGACCACAUGAGGAUCACCCAUGUCAAGCAAAACGGUAGGAUAUGAGGGAAAAGUCAAUAUACCCGACAG | – | – | 0.0049 µM | 0.0113 µM |
| ACGUAUAGAGGAUAUAGUGAAUAUUACAUGAGGAUCACCCAUGUUCUUCAAAGUAUAUUUCUAGAAGGCUAAUGAA | 0.035 µM | 0.0927 µM | – | – |
| CCUAAACAUGAGGAUCACCCAUGUGAGGAUAUGAUGCGAAUAAAGAAAGAAGAAAGCAUCAGAAGGCACAUAGG | 0.173 µM | 0.27 µM | – | – |
| UGUUGUAUUACAGGAUAUCUAUUGUAUUUAUUUAGAGAAGGGUAUUCACAUGAGGAUCACCCAUGUAUAUACGAGGAAGUUGUG | – | – | 0.0708 µM | 0.0639 µM |
| AGUGUGUGGCAGGAUAUUCUGUUGGUUCGGGCAGAAGAAGGGUCUACAUGAGGAUCACCCAUGUAAGCGGUUGA | 0.205 µM | 0.486 µM | – | – |

Source: the EternaBench riboswitch data
